About 1,300 (0.68%) of roughly 190,000 compounds were called active. This is one part of a sample in which actives are shown more often than they occur. Values without a mark were called inactive.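 How the source made its calls: active means primary screen inhibition at 20 µM above a set limit (cut at about 50% in these data); inactive means the rest.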

As a reminder, the inhibition is the drop in the measured response relative to a control, in per cent.

The assay deals with diaphorase (Clostridium kluyveri). As to the kind of experiment: diaphorase inhibitors and chemical oxidizers, primary screen, counter-screen for diaphorase-coupled primary assays, biochemical, uHTS, resorufin fluorescence (AID 1217).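 Further: plate controls were DMSO with full reaction for no effect and wells lacking NADH for full effect.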 The note with it: diaphorase resazurin-to-resorufin fluorescence, NADH, 16 min; at 20 µM; active compounds read high; bacterial (C. kluyveri) enzyme, not human. Put shortly:
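Test system: bacterial diaphorase enzyme (C. kluyveri); Quantity: 0.14 U/mL diaphorase, enzyme working solution; Times: reaction incubation of 16 min at room temperature; Measured by: fluorescence of resorufin formed from resazurin, Ex 544/Em 590 nm; Benchmarks: positive control minus NADH, DMSO neutral control.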
On the technique in general: A counterscreen serves to expose hits that act by an unwanted route or on another target.
Regarding `COC(=O)C1=C(C)NC(=O)CC1c1ccccc1OC` (stereo unspecified), the inhibition is 6.8%. The figure for `CC(C)C(C)(C#N)NC(=O)CSc1nncn1-c1ccccc1` (stereo unspecified) is 12.5%. With `CCN(C(=O)COC(=O)c1ccc(COc2ccc3c(C)cc(=O)oc3c2)cc1)C1CCS(=O)(=O)C1` (stereo unspecified), the inhibition was 0.7%.

On to `O=c1[nH]c2ccccc2n2c(-c3ccccc3)nnc12`, for which the inhibition is 66.5% (active). On to `C/C(=N\NC(=O)OC(C)(C)C)c1ccc[nH]1`, for which the inhibition was 1.8%. For `COc1ccc(C(=O)Nc2cccnc2)cc1C(=O)Nc1cccnc1`, the inhibition is -17.7%. On to `CCn1cc(C(=O)NCc2ccc3c(c2)OCO3)c2cc(OC)c(OC)cc2c1=O`, for which the inhibition is 59.4% (active). As for `O=C(CCc1ccccc1)NNC(=O)c1ccc(Br)cc1`, the inhibition is -5.7%.

With `COc1ccc(NC(=O)Nc2ccc3nc(C)c(C)nc3c2)cc1`, the inhibition was 13.6%. Regarding `CCn1c(O)c(N=NC(=O)c2cccc(S(=O)(=O)N3CCCCC3)c2)c2ccccc21`, the inhibition was 29.2%. Next, `O=C(CCN1C(=O)c2ccccc2C1=O)NCCCn1ccnc1`: -0.3%; `COc1ccc2c(c1)C(C)=CC(C)(C)N2C(=O)Nc1ccccc1`: 74.3% (active); `OCCC1CN(Cc2cccn2-c2nccs2)CCN1CCc1ccccc1` (stereo unspecified): 18.5%. Next, `O=C(Oc1ccccc1)c1ccc2nccnc2c1`: 6.5%; `O=C(CCn1ccc([N+](=O)[O-])n1)Nc1nccs1`: 9.2%.

Regarding `O=C(COC(=O)/C=C/c1cccc(Cl)c1)NCCc1ccccc1`, the inhibition was 8%. The figure for `O=C(NNC(=O)C1CCN(c2ncccn2)CC1)c1ccccc1` is -1.9%; for `Cc1nccn1CC(=O)N/N=C/c1ccc(O)c(O)c1` it is 50.4% (active); for `Cc1noc(/C=C/c2ccco2)c1S(=O)(=O)N1CCC(C(=O)Nc2ccc(Cl)cn2)CC1` it is 14.1%. The figure for `COC(=O)c1ccc(/C=N\n2c(C)nnc2C)cc1` is -6.4%; for `COc1ccc(/C=C/CN2CCN(Cc3ccc(C)cc3)C(CCO)C2)cc1` (stereo unspecified) it is 7.2%. The figure for `CCCCNC(=O)c1ccc(-n2c(=S)[nH]c3ccccc3c2=O)cc1` is 6.2%; for `COc1cc2sc(C)nc2cc1C` it is 6%; for `Cc1ccnc(-n2sc3ccccc3c2=O)n1` it is 57% (active). Consider `N#CC1=C(N)Oc2[nH]c(=S)[nH]c(=O)c2C12C(=O)Nc1ccccc12` (stereo unspecified), for which the inhibition was 25.5%. The figure for `Cc1cccc(NC(=O)Nc2ccc3c(c2)OCO3)n1` is 18.3%; for `Cc1ccc(N(C(=O)Cc2cccs2)C2C=CS(=O)(=O)C2)cc1Cl` (stereo unspecified) it is 12.1%; for `COc1ccc(OC)c2[nH]c(=O)c(CCNC(=O)C(=O)c3c[nH]c4ccccc34)cc12` it is 66.1% (active). The figure for `S=C(NCC1CCCO1)N1CCN(c2ccc(Cl)c(Cl)c2)CC1` (stereo unspecified) is 21.1%; for `Cn1ncc2c(NNC(=O)Cc3cccc4ccccc34)ncnc21` it is 8.6%. In the case of `c1ccc(-c2nnc3n2NC(c2ccc4c(c2)OCO4)S3)cc1` (stereo unspecified), the inhibition was 50% (active). In the case of `O=[N+]([O-])c1cccc(-c2nnc3c4ccccc4c4ccccc4n23)c1`, the inhibition is 3.7%.

In the case of `CCOc1ccc2[nH]c(=O)c(C(c3nnnn3CCOC)N3CCOCC3)cc2c1` (stereo unspecified), the inhibition is 5.8%. As for `CC(=O)C1=C(O)C(=O)N(c2cccnc2)C1c1ccc([N+](=O)[O-])cc1` (stereo unspecified), the inhibition is 9.5%. For the molecule `O=C(CCN1CCN(c2ccccc2)CC1)NNC(=S)Nc1ccccc1`, the inhibition was 20.6%. For `CN(Cc1ccccc1)C(=O)COC(=O)c1ccccc1Nc1ccccc1`, the inhibition is 28.3%. The figure for `COc1ccc(S(=O)(=O)Nc2cccnc2)c(Cl)c1Cl` is 77.2% (active); for `CCOC(=O)N1CCN(C(c2cccnc2)c2ccc3cccnc3c2O)CC1` (stereo unspecified) it is 48.3%; for `Cc1ccc(S(=O)(=O)N(C)C)cc1NC(=O)/C=C/c1cccs1` it is 15.5%. `Cn1c(-c2ccco2)nc2cc3ccccc3cc21`: the inhibition was 18.4%. Next, `O=C(OCC(=O)N1CCOCC1)c1ccc(N2CCOCC2)c([N+](=O)[O-])c1`: 3.6%; `CCN(CC)S(=O)(=O)c1cccc(-c2n[nH]c(=S)n2/N=C/c2ccc(C(=O)OC)cc2)c1`: 66.5% (active); `CCCCCCCNc1nc(Cl)nc(NCCO)n1`: -16.1%.

Regarding `COc1cc(/C=N/n2c(C)n[nH]c2=S)ccc1OCc1ccccc1`, the inhibition was 32%.

With `CCCn1c(SCC(=O)N2CCc3ccccc32)nnc1-c1ccncc1`, the inhibition is 6.2%. Next, `CC(C)(C)c1csc(NC2=NS(=O)(=O)c3ccccc32)n1`: 15.4%; `O=C(NCc1ccccn1)c1cc(-c2ccccc2Cl)on1`: 4.9%. For `COc1cccc(CC2(CO)CCCN(Cc3nc(-c4cccs4)oc3C)C2)c1` (stereo unspecified), the inhibition was 17.2%. Next, `CC(/C=N/NC(=O)c1cc(-c2ccc3ccccc3c2)n[nH]1)=C\c1ccco1`: 5.2%; `O=C(CSc1ccc2nnc(-c3ccccc3)n2n1)N1CCCc2ccccc21`: 56.2% (active); `COC(=O)C[n+]1cccc2ccccc21`: 2.1%. Next, `COCCNC(=O)Nc1ccc2nc(-c3ccco3)c(-c3ccco3)nc2c1`: 70.2% (active). As for `CCC1CCCCN1C(=O)CSc1nc2c(c(=O)n(C)c(=O)n2C)n1C` (stereo unspecified), the inhibition was 6.8%. The figure for `c1ccc(CSc2nnc(-c3ccco3)c(-c3ccco3)n2)cc1` is 52.9% (active); for `Clc1ccccc1CSc1nnc(-c2ccco2)c(-c2ccco2)n1` it is 46.2%.

For `CC(=O)c1c(-c2ccccc2)c2ccccc2[nH]c1=O`, the inhibition is 17.9%.

In the case of `COc1cccc(-n2cc(C(=O)O)c3ccccc3c2=O)c1`, the inhibition was 6.7%.

Regarding `COc1ccc2c(c1)C(C)=CC(C)(C)N2C(=O)CNCc1ccc2c(c1)OCO2`, the inhibition was 34.2%. The figure for `COc1cccc(NC(=O)c2ccc(S(=O)(=O)N(C)C)cc2)c1` is 5.6%. Regarding `O=C(O)/C=C/c1cn(Cc2ccccc2)nc1-c1cccs1`, the inhibition is 9.8%. Next, `COc1ccc(OC)c2[nH]c(=O)c(CCNC(=O)C(C)(C)C)cc12`: 2.9%.

Source of the values: PubChem BioAssay AID1217 (Sanford-Burnham Center for Chemical Genomics, 2008).
